Measurements as given in ChEMBL document CHEMBL3600302, “A Ligand-Based Drug Design. Discovery of 4-Trifluoromethyl-7,8-pyranocoumarin as a Selective Inhibitor of Human Cytochrome P450 1A2” (J Med Chem, 2015).
pKi: −log10 of the molar value.

Assays:
Cytochrome P450 1A1 [1] = target: T1, Cytochrome P450 1A1 (Homo sapiens, UniProt P04798); experiment: Inhibition of human microsomal CYP1A1-dependent ethoxyresorufin-O-deethylase activity by spectrofluorimetric analysis in presence of NADPH regenerating solution
T1 sequence (P04798 whole entry): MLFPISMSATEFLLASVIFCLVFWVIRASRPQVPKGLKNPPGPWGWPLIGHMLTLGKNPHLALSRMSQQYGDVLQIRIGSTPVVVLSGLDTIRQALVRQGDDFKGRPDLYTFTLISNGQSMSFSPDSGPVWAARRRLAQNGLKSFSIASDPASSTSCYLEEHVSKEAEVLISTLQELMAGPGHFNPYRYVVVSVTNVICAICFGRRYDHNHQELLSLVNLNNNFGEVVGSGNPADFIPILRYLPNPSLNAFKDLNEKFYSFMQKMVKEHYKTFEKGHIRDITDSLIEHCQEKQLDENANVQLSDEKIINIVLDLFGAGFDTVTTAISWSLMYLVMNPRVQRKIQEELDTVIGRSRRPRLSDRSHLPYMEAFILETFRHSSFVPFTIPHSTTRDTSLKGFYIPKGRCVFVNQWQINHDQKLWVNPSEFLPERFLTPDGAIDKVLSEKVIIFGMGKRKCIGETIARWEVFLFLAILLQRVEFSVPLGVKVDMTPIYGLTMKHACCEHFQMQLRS
Method in brief: (§1)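 Microsomal P450 (final 5 nM) in 0.1 M potassium phosphate pH 7.6 with MgCl2 at 37 °C. Substrate final 5 µM: ethoxyresorufin for 1A1/1B1, methoxyresorufin for 1A2. […] Ki was taken as the x-intercept of Dixon plots (1/v0 vs [I]). Mean ± SD of three independent experiments. Selectivity ratios are ratios of these Ki.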

Cytochrome P450 1B1 [2] = target: T2, Cytochrome P450 1B1 (Homo sapiens, UniProt Q16678); experiment: Inhibition of human microsomal CYP1B1-dependent ethoxyresorufin-O-deethylase activity by spectrofluorimetric analysis in presence of NADPH regenerating solution
T2 sequence (Q16678 whole entry): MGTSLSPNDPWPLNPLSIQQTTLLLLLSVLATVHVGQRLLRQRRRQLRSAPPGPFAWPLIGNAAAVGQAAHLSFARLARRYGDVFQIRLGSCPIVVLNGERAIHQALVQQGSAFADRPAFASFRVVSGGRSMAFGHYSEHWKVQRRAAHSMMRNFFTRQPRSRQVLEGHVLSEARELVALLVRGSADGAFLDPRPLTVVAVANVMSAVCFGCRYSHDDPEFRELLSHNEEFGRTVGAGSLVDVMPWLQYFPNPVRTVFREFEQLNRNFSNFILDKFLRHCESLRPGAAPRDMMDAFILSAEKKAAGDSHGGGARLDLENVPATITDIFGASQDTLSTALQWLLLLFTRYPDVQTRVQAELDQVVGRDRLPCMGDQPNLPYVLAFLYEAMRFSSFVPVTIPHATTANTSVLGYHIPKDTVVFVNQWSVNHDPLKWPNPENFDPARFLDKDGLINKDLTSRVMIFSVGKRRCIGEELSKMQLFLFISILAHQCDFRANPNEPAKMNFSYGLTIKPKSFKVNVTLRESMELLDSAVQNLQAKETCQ
Method in brief: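 Microsomal P450 (final 5 nM) in 0.1 M potassium phosphate pH 7.6 with MgCl2 at 37 °C. Substrate final 5 µM: ethoxyresorufin for 1A1/1B1, methoxyresorufin for 1A2. Ki was taken as the x-intercept of Dixon plots (1/v0 vs [I]). Mean ± SD of three independent experiments. Selectivity ratios are ratios of these Ki.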

Cytochrome P450 1B1 [3] = target: T2, Cytochrome P450 1B1; experiment: Inhibition of human microsomal CYP1B1-dependent ethoxyresorufin-O-deethylase activity at 10 nM preincubated for 5 mins followed by NADPH regenerating solution and substrate addition measured over 6 mins by spectrofluorimetric analysis; settings: 0.1 h, 0.01 µM
Method in brief: (§2)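 Microsomal P450 in 0.1 M potassium phosphate pH 7.6 with MgCl2 and 10 nM inhibitor in DMSO, 2 mL final. Preincubated 5 min at 37 °C either with NADPH-regenerating solution, or without it, with NADPH then added at start. Reaction started with ethoxyresorufin (final 5 µM). Resorufin formation followed 6 min at 37 °C.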

CYP1A2 = target: T3, CYP1A2 (Homo sapiens, UniProt P05177); experiment: Time-dependent inhibition of human microsomal CYP1A2-dependent methoxyresorufin-O-demethylase activity by spectrofluorimetric analysis in presence of NADPH regenerating solution; settings: human microsomal CYP1A2, probe methoxyresorufin (O-demethylation)
T3 sequence (P05177 whole entry): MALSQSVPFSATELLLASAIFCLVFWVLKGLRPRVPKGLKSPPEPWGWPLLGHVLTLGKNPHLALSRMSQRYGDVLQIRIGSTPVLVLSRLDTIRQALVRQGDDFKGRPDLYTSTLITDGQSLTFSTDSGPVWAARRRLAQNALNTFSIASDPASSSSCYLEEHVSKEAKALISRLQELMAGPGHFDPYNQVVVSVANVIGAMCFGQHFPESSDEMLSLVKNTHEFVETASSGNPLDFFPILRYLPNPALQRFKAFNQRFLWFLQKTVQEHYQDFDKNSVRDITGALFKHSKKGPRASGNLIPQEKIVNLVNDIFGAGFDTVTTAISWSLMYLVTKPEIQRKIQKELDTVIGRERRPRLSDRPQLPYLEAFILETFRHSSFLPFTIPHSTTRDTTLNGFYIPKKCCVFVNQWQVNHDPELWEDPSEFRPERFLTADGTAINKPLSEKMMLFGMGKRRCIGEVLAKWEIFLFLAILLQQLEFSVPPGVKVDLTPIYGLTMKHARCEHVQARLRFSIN
Method in brief: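 1A2 MROD run with NADPH at 0.0125, 0.025, 0.05 and 0.1 µM inhibitor, product monitored continuously over 6 min. Activity at different times came from first derivatives of product curves, expressed as % of control remaining. KI and limiting kinact were derived from the resulting linear plot.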

Homo sapiens [4] = species on record: Homo sapiens; experiment: Selectivity ratio of Ki for human microsomal CYP1B1 to Ki for human microsomal CYP1A2; method in brief: as §1
Homo sapiens [5] = species on record: Homo sapiens; experiment: Selectivity ratio of Ki for human microsomal CYP1A1 to Ki for human microsomal CYP1A2; method in brief: as §1
Cytochrome P450 1B1 [6] = target: T2, Cytochrome P450 1B1; experiment: Inhibition of human microsomal CYP1B1-dependent ethoxyresorufin-O-deethylase activity at 10 nM measured over 6 mins by spectrofluorimetric analysis in absence of NADPH regenerating solution; settings: 0.1 h, 0.01 µM; method in brief: as §2
Cytochrome P450 1A1 [7] = target: T1, Cytochrome P450 1A1; experiment: Inhibition of human microsomal CYP1A1-dependent ethoxyresorufin-O-deethylase activity at 10 nM preincubated for 5 mins followed by NADPH regenerating solution and substrate addition measured over 6 mins by spectrofluorimetric analysis; settings: 0.1 h, 0.01 µM; method in brief: as §2

pKi (Cytochrome P450 1A1 [1]): 6.37
pKi (Cytochrome P450 1B1 [2]): 6.74
inhibition (INH) (Cytochrome P450 1B1 [3]): Not Active
kinact (CYP1A2): 0.007 s⁻¹
Ratio Ki (Homo sapiens [4]): 6
Ratio Ki (Homo sapiens [5]): 14
inhibition (INH) (Cytochrome P450 1B1 [6]): Not Active
inhibition (INH) (Cytochrome P450 1A1 [7]): Not Active
SMILES: Cc1cc2c(ccc3c(=O)cc(-c4ccccc4)oc32)o1
